In the array DNA melting data of Ke et al. (doi:10.1101/2024.01.08.574731):

Columns and labels:
[1] = folding enthalpy; higher = less favourable; fluorescence melt of hairpins on a sequencing array, two-state fit; conditions: sodium 0.088 M
In short: (§1)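 Cy3 fluorescence of library hairpins on a sequenced MiSeq flow cell, with annealed Cy3 and quencher oligos, was imaged in 50 mM Na-HEPES pH 8.0, 25 mM NaCl in 2.5 °C steps up to 60 °C. Signals were normalised to pre-quench Cy3 and to control variants. Melting temperature and folding enthalpy came from bootstrapped two-state fits, inverse-variance combined over four replicates. Fitted temperatures were raised by 9.35 °C to match UV melts.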

[2] = melting temperature; fluorescence melt of hairpins on a sequencing array, two-state fit, raised by 9.35 °C to match UV melts; conditions: sodium 0.088 M
In short: as §1

| Sequence | folding enthalpy [1] | Tm [2] |
| --- | --- | --- |
| GGAGCCGAAAGGCCATCC ((((((....)))..))) | -8.68 kcal/mol | 31.6 °C |
| GGAGCCGAAAGGCCTTCC ((((((....)))..))) | -15.4 kcal/mol | 46.2 °C |
| GGAGCCGAAAGGCGGTCC ((((((....)))..))) | -9.55 kcal/mol | 48.1 °C |
| GGAGCCGCGAAAGCGTCC (((..(((....)))))) | -10.9 kcal/mol | 30.7 °C |
| GGAGCGGGAAACCGTTCC (((.(((....))).))) | -38.4 kcal/mol | 54.9 °C |
| GGAGCGGGAAACTGCTCC (((((.(....).))))) | -45 kcal/mol | 60.9 °C |
| GGAGCTCGAAAGAGGTCC (((.(((....))).))) | -37.8 kcal/mol | 65.9 °C |
| GGAGCTGGAAACGGTTCC (((.(.(....).).))) | -17.5 kcal/mol | 37.6 °C |
| GGAGGACCGAAAGGTTCC (((..(((....)))))) | -12.6 kcal/mol | 42.9 °C |
| GGAGGAGCGAAAGCTTCC (((..(((....)))))) | -13.4 kcal/mol | 38.6 °C |
| GGAGGCGAAAGCCCATCC ((((((....)))..))) | -9.1 kcal/mol | 31.3 °C |
| GGAGGCGAAAGCCCGTCC ((((((....)))..))) | -8.99 kcal/mol | 39.7 °C |
| GGAGGCGAAAGCCGCTCC ((((((....)))..))) | -9.69 kcal/mol | 49.2 °C |
| GGAGGCGAAAGCCTTTCC ((((((....)))..))) | -10.3 kcal/mol | 32.4 °C |
| GGAGGCGCGAAAGCGTCC (((..(((....)))))) | -8.65 kcal/mol | 47 °C |
| GGAGGGCCGAAAGGCTCC (((..(((....)))))) | -9.45 kcal/mol | 39.4 °C |
| GGAGGGGAAACCCTCC ((((((....)))))) | -30.9 kcal/mol | 62.8 °C |
| GGAGGTACGAAAGTATCC (((..(((....)))))) | -13 kcal/mol | 32.9 °C |
| GGAGGTTCGAAAGAATCC (((..(((....)))))) | -14.4 kcal/mol | 28.9 °C |
| GGAGTAGGAAACCACTCC (((((.(....).))))) | -28.3 kcal/mol | 42.6 °C |
| GGAGTAGGAAACTACCCC ((.((((....)))).)) | -24.4 kcal/mol | 35.1 °C |
| GGAGTCCCGAAAGGGTCC (((..(((....)))))) | -12.4 kcal/mol | 34 °C |
| GGAGTCGAAAGACACTCC ((((((....)))..))) | -16 kcal/mol | 37.5 °C |

| Sequence | folding enthalpy [1] | Tm [2] |
| --- | --- | --- |
| GGAGTCGAAAGACCTCC ((((((....))).))) | -24.5 kcal/mol | 50 °C |
| GGAGTCGAAAGACCTTCC ((((((....)))..))) | -22.5 kcal/mol | 40.6 °C |
| GGAGTCGAAAGACTATCC ((((((....)))..))) | -13.8 kcal/mol | 32.9 °C |
| GGAGTCGAAAGACTTCC ((((((....))).))) | -21.2 kcal/mol | 48.7 °C |
| GGAGTCGAAAGACTTTCC ((((((....)))..))) | -11.1 kcal/mol | 34 °C |
| GGAGTGAAAACTCC (((((....))))) | -27.2 kcal/mol | 54.8 °C |
| GGAGTGCCGAAAGGCTCC (((..(((....)))))) | -12.2 kcal/mol | 41.9 °C |
| GGAGTGCGAAAGCATCC (((.(((....)))))) | -17.1 kcal/mol | 48.2 °C |
| GGAGTGCGAAAGCATTCC (((.(((....))).))) | -30.4 kcal/mol | 58.1 °C |
| GGAGTGGGAAACCGCTCC ((((.((....)).)))) | -44.3 kcal/mol | 57.8 °C |
| GGAGTGGGAAACCGTTCC (((..((....))..))) | -17.8 kcal/mol | 32.3 °C |
| GGAGTGGGAAACTACTCC (((((.(....).))))) | -24.8 kcal/mol | 49.5 °C |
| GGAGTTACGAAAGTATCC (((..(((....)))))) | -9.09 kcal/mol | 26.1 °C |
| GGAGTTGGAAACAACTCC (((((((....))))))) | -45.3 kcal/mol | 65.9 °C |
| GGAGTTGGAAACAGCTTC (.((.((....)).)).) | -37 kcal/mol | 37.1 °C |
| GGATAAGAAATTATCC ((((((....)))))) | -27.6 kcal/mol | 42.1 °C |
| GGATAAGGAAACTTATCC (((((((....))))))) | -37.6 kcal/mol | 52.8 °C |
| GGATACGAAAGTAAATCC ((((((....)))..))) | -19.4 kcal/mol | 35.8 °C |
| GGATACGAAAGTAATTCC ((((((....)))..))) | -12 kcal/mol | 27.7 °C |
| GGATACGAAAGTAGGTCC ((((((....)))..))) | -8.27 kcal/mol | 28.4 °C |
| GGATACGAAAGTATATCC ((((((....)))..))) | -18.3 kcal/mol | 34.5 °C |
| GGATACGGAAACGTATTC (.(((((....))))).) | -24.8 kcal/mol | 45.2 °C |
| GGATACTCGAAAGAGTCC (((..(((....)))))) | -11.7 kcal/mol | 32.6 °C |

| Sequence | folding enthalpy [1] | Tm [2] |
| --- | --- | --- |
| GGATAGGGAAACCTGTCC (((.(((....))).))) | -30.9 kcal/mol | 48.2 °C |
| GGATATCGAAAGATTCC (((.(((....)))))) | -25.9 kcal/mol | 39.5 °C |
| GGATATGGAAACATACCC ((.((((....)))).)) | -25.3 kcal/mol | 33.2 °C |
| GGATATGGAAACATATCC (((((((....))))))) | -47 kcal/mol | 54.7 °C |
| GGATATGGAAACATATTC (.(((((....))))).) | -22.2 kcal/mol | 36.9 °C |
| GGATATGGAAACATGTCC (((.(((....))).))) | -30.4 kcal/mol | 45.3 °C |
| GGATCACGAAAGTGCTCC (((.(((....))).))) | -27.4 kcal/mol | 49.4 °C |
| GGATCAGCGAAAGCTTCC (((..(((....)))))) | -12.7 kcal/mol | 30.7 °C |
| GGATCAGGAAACTGGTTC (.(.(((....))).).) | -12.2 kcal/mol | 29.1 °C |
| GGATCCCGAAAGGGCTCC (((.(((....))).))) | -26.5 kcal/mol | 51.3 °C |
| GGATCCGAAAGGAAATCC ((((((....)))..))) | -25.9 kcal/mol | 38.2 °C |
| GGATCCGAAAGGAGATCC ((((((....)))..))) | -24 kcal/mol | 44.8 °C |
| GGATCCGAAAGGAGTTCC ((((((....)))..))) | -14.8 kcal/mol | 32.8 °C |
| GGATCCGAAAGGATTTCC ((((((....)))..))) | -13.7 kcal/mol | 37.4 °C |
| GGATCCGGAAACGAATCC ((((.((....)).)))) | -29 kcal/mol | 41.8 °C |
| GGATCCGGAAACGGATTC (.(((((....))))).) | -15.7 kcal/mol | 52 °C |
| GGATCGACGAAAGTCTCC (((..(((....)))))) | -10.6 kcal/mol | 27.9 °C |
| GGATCGGAAACGATCC ((((((....)))))) | -28.6 kcal/mol | 66.2 °C |
| GGATCGGGAAACCGACCC ((.((((....)))).)) | -31.8 kcal/mol | 47.7 °C |
| GGATCGGGAAACCGGTTC (.(.(((....))).).) | -20.1 kcal/mol | 38.2 °C |
| GGATCGGGAAACTGATCC (((((.(....).))))) | -39.1 kcal/mol | 52.4 °C |
| GGATCGTCGAAAGACTCC (((..(((....)))))) | -11.8 kcal/mol | 28.9 °C |
| GGATCTCGAAAGAGGTCC (((.(((....))).))) | -41.4 kcal/mol | 57.3 °C |

| Sequence | folding enthalpy [1] | Tm [2] |
| --- | --- | --- |
| GGATCTCGAAAGAGTTCC (((.(((....))).))) | -27.5 kcal/mol | 46.1 °C |
| GGATCTGGAAACGGATCC (((((.(....).))))) | -38.4 kcal/mol | 51.6 °C |
| GGATGACGAAAGTCTCC (((.(((....)))))) | -20 kcal/mol | 48.6 °C |
| GGATGAGAAATCATCC ((((((....)))))) | -42.4 kcal/mol | 52.9 °C |
| GGATGCCCGAAAGGGTCC (((..(((....)))))) | -11 kcal/mol | 33.2 °C |
| GGATGCGAAAGCACCTCC ((((((....)))..))) | -14.4 kcal/mol | 54.6 °C |
| GGATGCGAAAGCACTTCC ((((((....)))..))) | -17.4 kcal/mol | 42.2 °C |
| GGATGCGAAAGCAGTCC ((((((....))).))) | -22.3 kcal/mol | 52.4 °C |
| GGATGGGCGAAAGCCTCC (((..(((....)))))) | -11.3 kcal/mol | 36.9 °C |
| GGATGGGGAAACCCATTC (.(((((....))))).) | -22 kcal/mol | 47.5 °C |
| GGATGTGGAAACACACCC ((.((((....)))).)) | -27 kcal/mol | 44.3 °C |
| GGATTACCGAAAGGTTCC (((..(((....)))))) | -13.5 kcal/mol | 30.8 °C |
| GGATTACGAAAGTAGTCC (((.(((....))).))) | -37.5 kcal/mol | 50.9 °C |
| GGATTAGGAAACTAACCC ((.((((....)))).)) | -17.3 kcal/mol | 30.1 °C |
| GGATTCCGAAAGGAGTCC (((.(((....))).))) | -41.6 kcal/mol | 55.6 °C |
| GGATTCGAAAGAATATCC ((((((....)))..))) | -9.96 kcal/mol | 30.3 °C |
| GGATTCGAAAGAATCC ((((((....)))))) | -37.9 kcal/mol | 62.9 °C |
| GGATTCGAAAGAATTCC ((((((....))).))) | -20.4 kcal/mol | 42.6 °C |
| GGATTCGGAAACGAACCC ((.((((....)))).)) | -25.6 kcal/mol | 45.6 °C |
| GGATTCGGAAACGAATCC (((((((....))))))) | -35.8 kcal/mol | 67.1 °C |
| GGATTCGGAAACGAGTCC (((.(((....))).))) | -35.7 kcal/mol | 51.1 °C |
| GGATTTCGAAAGAATTCC (((.(((....))).))) | -31.1 kcal/mol | 42 °C |
